# What was measured:
# Assay type in all cases: functional
# CCRF-CEM = test: Growth inhibition of human CCRF-CEM cells at 10 uM after 48 hrs by coulter counter method; conditions: read-out: GI
# Procedure, shortened: (§1)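 NCI 60-cell-line panel, single dose. Compound dissolved first in DMSO, then diluted in phosphate-buffered saline so that every final dilution held under 1% DMSO. Duplicate wells received cells at 6 × 10⁴ cells/ml. Controls held PBS/DMSO at the same dilution. Plates were incubated 48 h at 37 °C under 5% CO₂. Cells were then diluted 10-fold in saline and counted on a Coulter counter, with counts corrected for the dilution. Results are given as percent growth inhibition.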
# HL-60(TB) = test: Growth inhibition of human HL-60(TB) cells at 10 uM after 48 hrs by coulter counter method; conditions: HL-60, 48 h, read-out: GI
# Procedure, shortened: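 Single-dose screen on the NCI 60-line panel (leukemia subpanel). Compound is dissolved in DMSO and diluted in PBS, with final DMSO below 1%. Duplicate wells hold 6 × 10⁴ cells/ml at 37 °C, 5% CO₂, for 48 h. Cells are counted by Coulter counter after 10-fold saline dilution. Read-out is percent growth versus PBS/DMSO controls, expressed as % growth inhibition.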
# K562 = test: Growth inhibition of human K562 cells at 10 uM after 48 hrs by coulter counter method; conditions: K562, 48 h, read-out: GI; procedure, shortened: as §1
# MOLT-4 = test: Growth inhibition of human MOLT4 cells at 10 uM after 48 hrs by coulter counter method; conditions: MOLT-4, 48 h, read-out: GI; procedure, shortened: as §1
# RPMI-8226 = test: Growth inhibition of human RPMI8226 cells at 10 uM after 48 hrs by coulter counter method; conditions: RPMI-8226, 48 h, read-out: GI; procedure, shortened: as §1
# SR = test: Growth inhibition of human SR cells at 10 uM after 48 hrs by coulter counter method; conditions: read-out: GI; procedure, shortened: as §1
# A549 = test: Growth inhibition of human A549 cells at 10 uM after 48 hrs by coulter counter method; conditions: A549, 48 h, read-out: GI; procedure, shortened: as §1
# EKVX = test: Growth inhibition of human EKVX cells at 10 uM after 48 hrs by coulter counter method; conditions: read-out: GI; procedure, shortened: as §1
# NCI-H226 = test: Growth inhibition of human NCI-H226 cells at 10 uM after 48 hrs by coulter counter method; conditions: NCI-H226, 48 h, read-out: GI; procedure, shortened: as §1
# NCI-H23 = test: Growth inhibition of human NCI-H23 cells at 10 uM after 48 hrs by coulter counter method; conditions: NCI-H23, 48 h, read-out: GI; procedure, shortened: as §1
# NCI-H322M = test: Growth inhibition of human NCI-H322M cells at 10 uM after 48 hrs by coulter counter method; conditions: read-out: GI; procedure, shortened: as §1
# NCI-H522 = test: Growth inhibition of human NCI-H522 cells at 10 uM after 48 hrs by coulter counter method; conditions: NCI-H522, 48 h, read-out: GI; procedure, shortened: as §1
# HCT-116 = test: Growth inhibition of human HCT116 cells at 10 uM after 48 hrs by coulter counter method; conditions: HCT-116, 48 h, read-out: GI; procedure, shortened: as §1
# HCT-15 = test: Growth inhibition of human HCT15 cells at 10 uM after 48 hrs by coulter counter method; conditions: HCT-15, 48 h, read-out: GI; procedure, shortened: as §1
# HT-29 = test: Growth inhibition of human HT-29 cells at 10 uM after 48 hrs by coulter counter method; conditions: HT-29, 48 h, read-out: GI; procedure, shortened: as §1
# KM12 = test: Growth inhibition of human KM12 cells at 10 uM after 48 hrs by coulter counter method; conditions: KM12, 48 h, read-out: GI; procedure, shortened: as §1
# SF-268 = test: Growth inhibition of human SF268 cells at 10 uM after 48 hrs by coulter counter method; conditions: SF-268, 48 h, read-out: GI; procedure, shortened: as §1
# SF-295 = test: Growth inhibition of human SF295 cells at 10 uM after 48 hrs by coulter counter method; conditions: SF-295, 48 h, read-out: GI; procedure, shortened: as §1
# SNB-19 = test: Growth inhibition of human SNB19 cells at 10 uM after 48 hrs by coulter counter method; conditions: SNB-19, 48 h, read-out: GI; procedure, shortened: as §1
# SNB-75 = test: Growth inhibition of human SNB75 cells at 10 uM after 48 hrs by coulter counter method; conditions: SNB-75, 48 h, read-out: GI; procedure, shortened: as §1
# U-251 = test: Growth inhibition of human U251 cells at 10 uM after 48 hrs by coulter counter method; conditions: U-251, 48 h, read-out: GI; procedure, shortened: as §1
# LOX IMVI = test: Growth inhibition of human LOXIMVI cells at 10 uM after 48 hrs by coulter counter method; conditions: read-out: GI; procedure, shortened: as §1
# Malme-3M = test: Growth inhibition of human MALME-3M cells at 10 uM after 48 hrs by coulter counter method; conditions: read-out: GI; procedure, shortened: as §1
# M14 = test: Growth inhibition of human M14 cells at 10 uM after 48 hrs by coulter counter method; conditions: M14, 48 h, read-out: GI; procedure, shortened: as §1
# MDA-MB-435 = test: Growth inhibition of human MDA-MB-435 cells at 10 uM after 48 hrs by coulter counter method; conditions: MDA-MB-435, 48 h, read-out: GI; procedure, shortened: as §1
# SK-MEL-2 = test: Growth inhibition of human SK-MEL-2 cells at 10 uM after 48 hrs by coulter counter method; conditions: SK-MEL-2, 48 h, read-out: GI; procedure, shortened: as §1
# SK-MEL-28 = test: Growth inhibition of human SK-MEL-28 cells at 10 uM after 48 hrs by coulter counter method; conditions: SK-MEL-28, 48 h, read-out: GI; procedure, shortened: as §1
# SK-MEL-5 = test: Growth inhibition of human SK-MEL-5 cells at 10 uM after 48 hrs by coulter counter method; conditions: SK-MEL-5, 48 h, read-out: GI; procedure, shortened: as §1
# UACC-257 = test: Growth inhibition of human UACC257 cells at 10 uM after 48 hrs by coulter counter method; conditions: UACC-257, 48 h, read-out: GI; procedure, shortened: as §1
# UACC-62 = test: Growth inhibition of human UACC62 cells at 10 uM after 48 hrs by coulter counter method; conditions: UACC-62, 48 h, read-out: GI; procedure, shortened: as §1
# IGROV-1 = test: Growth inhibition of human IGROV1 cells at 10 uM after 48 hrs by coulter counter method; conditions: IGROV-1, 48 h, read-out: GI; procedure, shortened: as §1
# OVCAR-8 = test: Growth inhibition of human OVCAR8 cells at 10 uM after 48 hrs by coulter counter method; conditions: OVCAR-8, 48 h, read-out: GI; procedure, shortened: as §1
# NCI/ADR-RES = test: Growth inhibition of human NCI/ADR-RES cells at 10 uM after 48 hrs by coulter counter method; conditions: read-out: GI; procedure, shortened: as §1
# 786-0 = test: Growth inhibition of human 786-0 cells at 10 uM after 48 hrs by coulter counter method; conditions: 786-0, 48 h, read-out: GI; procedure, shortened: as §1
# A498 = test: Growth inhibition of human A498 cells at 10 uM after 48 hrs by coulter counter method; conditions: A498, 48 h, read-out: GI; procedure, shortened: as §1
# ACHN = test: Growth inhibition of human ACHN cells at 10 uM after 48 hrs by coulter counter method; conditions: read-out: GI; procedure, shortened: as §1
# CAKI-1 = test: Growth inhibition of human Caki1 cells at 10 uM after 48 hrs by coulter counter method; conditions: CAKI-1, 48 h, read-out: GI; procedure, shortened: as §1
# SN12C = test: Growth inhibition of human SN12C cells at 10 uM after 48 hrs by coulter counter method; conditions: read-out: GI; procedure, shortened: as §1
# TK-10 = test: Growth inhibition of human TK10 cells at 10 uM after 48 hrs by coulter counter method; conditions: TK-10, 48 h, read-out: GI; procedure, shortened: as §1
# UO-31 = test: Growth inhibition of human UO31 cells at 10 uM after 48 hrs by coulter counter method; conditions: UO-31, 48 h, read-out: GI; procedure, shortened: as §1
# PC-3 = test: Growth inhibition of human PC3 cells at 10 uM after 48 hrs by coulter counter method; conditions: PC-3, 48 h, read-out: GI; procedure, shortened: as §1
# MCF7 = test: Growth inhibition of human MCF7 cells at 10 uM after 48 hrs by coulter counter method; conditions: MCF7, 48 h, read-out: GI; procedure, shortened: as §1
# BT-549 = test: Growth inhibition of human BT549 cells at 10 uM after 48 hrs by coulter counter method; conditions: BT-549, 48 h, read-out: GI; procedure, shortened: as §1
# T47D = test: Growth inhibition of human T47D cells at 10 uM after 48 hrs by coulter counter method; conditions: read-out: GI; procedure, shortened: as §1
# MDA-MB-468 = test: Growth inhibition of human MDA-MB-468 cells at 10 uM after 48 hrs by coulter counter method; conditions: MDA-MB-468, 48 h, read-out: GI; procedure, shortened: as §1
structure (smiles),measurement,setting,value
O=C1CN2N=C(c3ccccc3)OC2=N1,inhibition of growth at 10 µM,CCRF-CEM,< 10%
same,inhibition of growth at 10 µM,HL-60(TB),< 10%
same,inhibition of growth at 10 µM,K562,< 10%
same,inhibition of growth at 10 µM,MOLT-4,< 10%
same,inhibition of growth at 10 µM,RPMI-8226,< 10%
same,inhibition of growth at 10 µM,SR,< 10%
same,inhibition of growth at 10 µM,A549,< 10%
same,inhibition of growth at 10 µM,EKVX,< 10%
same,inhibition of growth at 10 µM,NCI-H226,< 10%
same,inhibition of growth at 10 µM,NCI-H23,< 10%
same,inhibition of growth at 10 µM,NCI-H322M,< 10%
same,inhibition of growth at 10 µM,NCI-H522,< 10%
same,inhibition of growth at 10 µM,HCT-116,< 10%
same,inhibition of growth at 10 µM,HCT-15,< 10%
same,inhibition of growth at 10 µM,HT-29,< 10%
same,inhibition of growth at 10 µM,KM12,< 10%
same,inhibition of growth at 10 µM,SF-268,< 10%
same,inhibition of growth at 10 µM,SF-295,14.7%
same,inhibition of growth at 10 µM,SNB-19,< 10%
same,inhibition of growth at 10 µM,SNB-75,< 10%
same,inhibition of growth at 10 µM,U-251,< 10%
same,inhibition of growth at 10 µM,LOX IMVI,< 10%
same,inhibition of growth at 10 µM,Malme-3M,< 10%
same,inhibition of growth at 10 µM,M14,< 10%
same,inhibition of growth at 10 µM,MDA-MB-435,< 10%
same,inhibition of growth at 10 µM,SK-MEL-2,< 10%
same,inhibition of growth at 10 µM,SK-MEL-28,< 10%
same,inhibition of growth at 10 µM,SK-MEL-5,< 10%
same,inhibition of growth at 10 µM,UACC-257,< 10%
same,inhibition of growth at 10 µM,UACC-62,< 10%
same,inhibition of growth at 10 µM,IGROV-1,< 10%
same,inhibition of growth at 10 µM,OVCAR-8,< 10%
same,inhibition of growth at 10 µM,NCI/ADR-RES,< 10%
same,inhibition of growth at 10 µM,786-0,< 10%
same,inhibition of growth at 10 µM,A498,10.9%
same,inhibition of growth at 10 µM,ACHN,< 10%
same,inhibition of growth at 10 µM,CAKI-1,21.2%
same,inhibition of growth at 10 µM,SN12C,< 10%
same,inhibition of growth at 10 µM,TK-10,< 10%
same,inhibition of growth at 10 µM,UO-31,20.4%
same,inhibition of growth at 10 µM,PC-3,< 10%
same,inhibition of growth at 10 µM,MCF7,< 10%
same,inhibition of growth at 10 µM,BT-549,< 10%
same,inhibition of growth at 10 µM,T47D,< 10%
same,inhibition of growth at 10 µM,MDA-MB-468,< 10%
